What all share (type): functional, organism-based
Test [1] concerns Mus musculus. Kind of test: Antiulcerative colitis activity in C57BL/6 mouse assessed as recovery of DSS-induced body weight loss at 7.5 to 30 mg/kg, ip qd administered on day 6 to 12 post DSS-challenge measured on day 9. The procedure, abridged: (§1)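 In male C57BL/6 mice given 2.0% (w/v) DSS in drinking water days 0–5, then dosed ip daily days 6–12 (n = 8), body weight was checked daily. Change was also taken as weight before induction minus weight just before sacrifice on day 13.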

In test [2] the test system is Mus musculus. Kind of test: Antiulcerative colitis activity in C57BL/6 mouse assessed as attenuation of DSS-induced lesions formation at 7.5 to 30 mg/kg, ip qd administered on day 6 to 12 post DSS-challenge measured on day 13 by hematoxylin/eosin staining-based assay. The procedure, abridged: (§2)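 DSS colitis (2.0% in drinking water, 5 days) in male C57BL/6 mice treated ip once daily days 6–12, n = 8. Day 13 colons opened, washed in ice-cold PBS, fixed overnight in 4% paraformaldehyde, paraffin-embedded. 5 μm sections stained with H&E and scored histologically, including inflammation severity.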

The test system of test [3] is Mus musculus. Kind of test: Antiinflammatory activity in DSS-treated C57BL/6 mouse assessed as effect on IL-10 production in colon at 7.5 to 30 mg/kg, ip qd administered on day 6 to 12 post DSS-challenge measured on day 13 by ELISA. The essentials: (§3)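 Colitis induced in male C57BL/6 mice with 2.0% (w/v) DSS drinking water for days 0–5, then ip once daily days 6–12 (saline vehicle); 8 mice/group. Day 13: colon homogenized in phosphate buffer with Tween-20, PMSF, benzethonium chloride, EDTA and aprotinin, spun 16000g 15 min at 4 °C. TNF-α, IL-1β, IL-6 and IL-10 measured by ELISA, normalized to Bradford protein, reported as pg/mg.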

In test [4] the test system is Mus musculus. Kind of test: Antiulcerative colitis activity in C57BL/6 mouse assessed as attenuation of DSS-induced inflammatory cell infiltration at 7.5 to 30 mg/kg, ip qd administered on day 6 to 12 post DSS-challenge measured on day 13 by hematoxylin/eosin staining-based assay. The essentials: as §2
Test [5] has as its system Mus musculus. Kind of test: Antiulcerative colitis activity in C57BL/6 mouse assessed as inhibition of DSS-induced shortening of colon length at 30 mg/kg, ip qd administered on day 6 to 12 post DSS-challenge measured on day 13. On the set-up: dose 30 mg/kg. The essentials:
(§4)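 Mice (male C57BL/6, 20–24 g) drank 2.0% DSS for 5 days. Animals with weight loss, diarrhea and bleeding on day 6 were randomized and given ip doses once daily to day 12, saline as vehicle; n = 8. Colon length was measured after sacrifice on day 13.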

In test [6] the test system is Mus musculus. Kind of test: Antiinflammatory activity in ip dosed C57BL/6 mouse assessed as reduction of DSS-induced IL-1beta production in colon administered qd on day 6 to 12 post DSS-challenge measured on day 13 by ELISA. The procedure, abridged: as §3
For test [7], the system named is Mus musculus. Kind of test: Antiulcerative colitis activity in ip dosed C57BL/6 mouse assessed as inhibition of DSS-induced shortening of colon length administered qd on day 6 to 12 post DSS-challenge measured on day 13. The procedure, abridged: as §4
Test [8] concerns Mus musculus. Kind of test: Antiulcerative colitis activity in DSS-induced acute colitis C57BL/6 mouse model assessed as decrease in disease activity index at 15 to 30 mg/kg, ip qd administered on day 6 to 12 post DSS-challenge measured on day 13.
Test [9] has as its system Mus musculus. Kind of test: Antiapoptotic activity in C57BL/6 mouse assessed as reduction of DSS-induced cleaved caspase-3 level in colon at 7.5 to 30 mg/kg, ip qd administered on day 6 to 12 post DSS-challenge measured on day 13 by Western blotting analysis. The essentials: (§5)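 Male C57BL/6 mice (7–8 wk) given 2.0% (w/v) DSS in drinking water days 0–5. Colitic mice were selected on day 6 and dosed ip once daily, days 6–12, saline vehicle; n = 8/group. Day 13: colon homogenized in RIPA, 50 μg protein run on 10–12% SDS-PAGE. Blots probed for cleaved caspase-3/-9, detected by ECL, β-actin for loading, densitometry; n = 5.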

The subject of test [10] is Mus musculus. Kind of test: Antiapoptotic activity in C57BL/6 mouse assessed as reduction of DSS-induced cleaved caspase-9 level in colon at 7.5 to 30 mg/kg, ip qd administered on day 6 to 12 post DSS-challenge measured on day 13 by Western blotting analysis. The procedure, abridged:
as §5

Test [11] concerns Mus musculus. Description: Antiinflammatory activity in DSS-induced acute colitis C57BL/6 mouse model assessed as upregulation of IkappaB-alpha protein expression at 15 to 30 mg/kg, ip qd administered on day 6 to 12 post DSS-challenge measured on day 13 by Western blotting analysis. The essentials:
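Male C57BL/6 mice received 2.0% DSS water for 5 days, then daily ip dosing in saline on days 6–12. On day 13, colon tissue was homogenized in ice-cold RIPA (0.1 g/mL). 50 μg protein was blotted on nitrocellulose and probed for IκBα overnight at 4 °C. ECL detection, normalized to β-actin by densitometry; n = 5.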

In test [12] the test system is Mus musculus. Description: Antiulcerative colitis activity in C57BL/6 mouse assessed as attenuation of DSS-induced crypt destruction at 7.5 to 30 mg/kg, ip qd administered on day 6 to 12 post DSS-challenge measured on day 13 by hematoxylin/eosin staining-based assay. The essentials: as §2
Test [13] deals with Mus musculus. Kind of test: Antiinflammatory activity in ip dosed C57BL/6 mouse assessed as reduction of DSS-induced IL-6 production in colon administered qd on day 6 to 12 post DSS-challenge measured on day 13 by ELISA. The essentials: as §3
Test [14] relates to Mus musculus. Description: In vivo inhibition of myeloperoxidase activity in colon homogenates of DSS-induced acute colitis C57BL/6 mouse model at 7.5 to 30 mg/kg, ip qd administered on day 6 to 12 post DSS-challenge measured on day 13. The procedure, abridged: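 Day 13 colons from DSS-colitic male C57BL/6 mice (2.0% DSS for 5 days; ip daily days 6–12; n = 8) were homogenized in 0.5% HTAB (1 mL/100 mg) and spun 19000g 15 min at 4 °C. Supernatant was mixed with 50 mmol pH 6.0 phosphate buffer containing 0.0005% o-dianisidine and 0.1% H2O2. Rate of OD460 change at 25 °C was read and expressed as units/g wet tissue.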

In test [15] the test system is Mus musculus. Kind of test: Antiinflammatory activity in ip dosed C57BL/6 mouse assessed as reduction of DSS-induced TNF-alpha production in colon administered qd on day 6 to 12 post DSS-challenge measured on day 13 by ELISA. The essentials:
as §3

The test system of test [16] is Mus musculus. Kind of test: Antiulcerative colitis activity in C57BL/6 mouse assessed as recovery of DSS-induced body weight loss at 7.5 to 30 mg/kg, ip qd administered on day 6 to 12 post DSS-challenge measured on day 8. The procedure, abridged: as §1

Activity calls are given as the source filed them. The calls are words filed in the database; no cut-off is given here.

Regarding `O=C(O[C@@H]1O[C@@H]2COC(=O)c3cc(O)c(O)c(O)c3-c3c(cc(O)c(O)c3O)C(=O)O[C@H]([C@H]1O)[C@@H]2O)c1cc(O)c(O)c(O)c1`, the outcome in the test with Mus musculus [1], in the test on Mus musculus [2], in the test with Mus musculus [4], in the test with Mus musculus [8], in the test on Mus musculus [9] and with Mus musculus [10] was Active. Besides, the outcome with Mus musculus [11], in the test with Mus musculus [12] and with Mus musculus [16] was Active. The result in the test on Mus musculus [3] was inactive. The inhibition result with Mus musculus [5] and with Mus musculus [14] was “Active” each time. The Activity entry with Mus musculus [6], in the test on Mus musculus [13] and in the test with Mus musculus [15] was “Dose-dependent effect” in each case. Besides, in the test on Mus musculus [7], the inhibition result was “Dose-dependent effect”.
